ChEMBL document CHEMBL3102776, “Synthesis and biological evaluation of farnesylthiosalicylamides as potential anti-tumor agents” (Bioorg Med Chem, 2014)
pIC50: −log10 of the molar value. Converted amounts (≈) assume the structure as drawn. The source made the active and inactive calls. No cut-off for these calls is given here.

Columns and labels:
[1] = test system: SMMC-7721; experiment: Induction of apoptosis in human SMMC7721 cells assessed as necrotic cells at 6 uM after 48 hrs by annexin V-FITC/propidium iodide staining-based flow cytometry (reference value: 0.77%); format: functional
[2] = test system: SMMC-7721; experiment: Inhibition of Ras in human SMMC7721 cells assessed as reduction in phosphorylated ERK2 level after 8 hrs by immunoblotting analysis; format: cell-based
In short: (§1)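 SMMC-7721 cells at 1.5 × 10⁵/mL treated with 3.0, 6.0 or 12 µmol/L compound or vehicle for 8 h. Cells lysed, 50 µg protein per lane run on 12% SDS–PAGE gels. Blots probed for total and phospho-ERK1/2 (Thr202/Tyr204), total and phospho-Akt (Ser473), and β-actin. Densitometry relative to β-actin. Means ± SEM of three experiments.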

[3] = test system: SMMC-7721; experiment: Cytotoxicity against human SMMC7721 cells after 48 hrs by MTT assay; format: functional, cell-based; details: SMMC-7721, 48 h
In short: (§2)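 Cells seeded at 10⁴ per well in DMEM with 10% FBS and grown overnight. Compound at a range of concentrations for 48 h, in triplicate. MTT (5 mg mL⁻¹ stock) added for the last 4 h, formazan dissolved in DMSO, absorbance read at 570 nm. Percent inhibition used to derive IC50. Values are mean ± SEM of at least three independent experiments.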

[4] = test system: MCF7; experiment: Cytotoxicity against human MCF7 cells after 48 hrs by MTT assay; format: functional, cell-based; details: MCF7, 48 h; in short: as §2
[5] = test system: SMMC-7721; experiment: Induction of apoptosis in human SMMC7721 cells assessed as reduction in Bcl2 level after 48 hrs by Western blotting analysis; format: functional, cell-based
[6] = test system: SMMC-7721; experiment: Induction of apoptosis in human SMMC7721 cells assessed as late apoptotic cells at 6 uM after 48 hrs by annexin V-FITC/propidium iodide staining-based flow cytometry (reference value: 1.55%); format: functional
[7] = test system: SMMC-7721; experiment: Induction of apoptosis in human SMMC7721 cells assessed as late apoptotic cells at 12 uM after 48 hrs by annexin V-FITC/propidium iodide staining-based flow cytometry (reference value: 1.55%); format: functional
[8] = test system: SK-OV-3; experiment: Cytotoxicity against human SKOV3 cells after 48 hrs by MTT assay; format: functional, cell-based; details: SK-OV-3, 48 h; in short: as §2
[9] = test system: SMMC-7721; experiment: Inhibition of Ras in human SMMC7721 cells assessed as reduction in phosphorylated ERK1 level at 12 uM after 8 hrs by immunoblotting analysis; format: cell-based; in short: as §1
[10] = test system: SMMC-7721; experiment: Induction of apoptosis in human SMMC7721 cells assessed as increase in Bax level after 48 hrs by Western blotting analysis; format: functional, cell-based
In short: (§3)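 SMMC-7721 cells treated with or without compound at several concentrations for 48 h. Lysates immunoblotted for Bax, Bcl-2 and caspase-3, with β-actin as loading control. Band levels relative to β-actin quantified by densitometric scanning. Means ± SEM from three separate experiments.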

[11] = test system: SMMC-7721; experiment: Induction of apoptosis in human SMMC7721 cells assessed as viable cells at 3 uM after 48 hrs by annexin V-FITC/propidium iodide staining-based flow cytometry (reference value: 93.81%); format: functional; details: SMMC-7721, 48 h, read-out: Activity
[12] = test system: SMMC-7721; experiment: Induction of apoptosis in human SMMC7721 cells assessed as late apoptotic cells at 3 uM after 48 hrs by annexin V-FITC/propidium iodide staining-based flow cytometry (reference value: 1.55%); format: functional
[13] = Cytotoxicity against human H460 cells after 48 hrs by MTT assay; format: functional, cell-based; details: NCI-H460, 48 h; in short: as §2
[14] = test system: SMMC-7721; experiment: Inhibition of Ras in human SMMC7721 cells assessed as reduction in phosphorylated ERK1 level after 8 hrs by immunoblotting analysis; format: cell-based; in short: as §1
[15] = test system: SMMC-7721; experiment: Inhibition of Ras in human SMMC7721 cells assessed as reduction in phosphorylated Akt level after 8 hrs by immunoblotting analysis; format: cell-based; in short: as §1
[16] = test system: SMMC-7721; experiment: Induction of apoptosis in human SMMC7721 cells assessed as necrotic cells at 12 uM after 48 hrs by annexin V-FITC/propidium iodide staining-based flow cytometry (reference value: 0.77%); format: functional
[17] = test system: SMMC-7721; experiment: Induction of apoptosis in human SMMC7721 cells assessed as increase in caspase-3 level after 48 hrs by Western blotting analysis; format: functional, cell-based; in short: as §3
[18] = Lipophilicity, log P of the compound in 10% PEG400 aqueous solution; format: physicochemical
[19] = Aqueous solubility of the compound in 10% PEG400 aqueous solution after 24 hrs by HPLC analysis; format: physicochemical
In short: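 Roughly 20.0 mg of solid in 5 mL of 10% PEG400 in water. Sonicated 10 min, then stirred 24 h at 25 °C in a water bath. Centrifuged 10 min at 10,000 rpm and the supernatant passed through a microporous membrane. Concentration measured by HPLC against a standard curve.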

[20] = Cytotoxicity against human SGC7901 cells after 48 hrs by MTT assay; format: functional, cell-based; details: SGC-7901, 48 h; in short: as §2
[21] = test system: SMMC-7721; experiment: Induction of apoptosis in human SMMC7721 cells assessed as early apoptotic cells at 6 uM after 48 hrs by annexin V-FITC/propidium iodide staining-based flow cytometry (reference value: 3.87%); format: functional
[22] = test system: SMMC-7721; experiment: Induction of apoptosis in human SMMC7721 cells assessed as viable cells at 6 uM after 48 hrs by annexin V-FITC/propidium iodide staining-based flow cytometry (reference value: 93.81%); format: functional; details: SMMC-7721, 48 h, read-out: Activity
[23] = test system: SMMC-7721; experiment: Induction of apoptosis in human SMMC7721 cells assessed as viable cells at 12 uM after 48 hrs by annexin V-FITC/propidium iodide staining-based flow cytometry (reference value: 93.81%); format: functional; details: SMMC-7721, 48 h, read-out: Activity
[24] = test system: SMMC-7721; experiment: Induction of apoptosis in human SMMC7721 cells assessed as necrotic cells at 3 uM after 48 hrs by annexin V-FITC/propidium iodide staining-based flow cytometry (reference value: 0.77%); format: functional
[25] = test system: EJ; experiment: Cytotoxicity against human EJ cells after 48 hrs by MTT assay; format: functional, cell-based; in short: as §2
[26] = test system: SMMC-7721; experiment: Induction of apoptosis in human SMMC7721 cells assessed as early apoptotic cells at 12 uM after 48 hrs by annexin V-FITC/propidium iodide staining-based flow cytometry (reference value: 3.87%); format: functional
[27] = Cytotoxicity against human PANC1 cells after 48 hrs by MTT assay; format: functional, cell-based; details: PANC-1, 48 h; in short: as §2
[28] = test system: SMMC-7721; experiment: Inhibition of Ras in human SMMC7721 cells assessed as reduction in phosphorylated Akt level at 12 uM after 8 hrs by immunoblotting analysis; format: cell-based; in short: as §1
[29] = test system: SMMC-7721; experiment: Inhibition of Ras in human SMMC7721 cells assessed as reduction in phosphorylated ERK2 level at 12 uM after 8 hrs by immunoblotting analysis; format: cell-based; in short: as §1
[30] = test system: SMMC-7721; experiment: Induction of apoptosis in human SMMC7721 cells after 48 hrs by annexin V-FITC/propidium iodide staining-based flow cytometry; format: functional, cell-based
[31] = test system: SMMC-7721; experiment: Induction of apoptosis in human SMMC7721 cells assessed as early apoptotic cells at 3 uM after 48 hrs by annexin V-FITC/propidium iodide staining-based flow cytometry (reference value: 3.87%); format: functional

## CC(C)=CCC/C(C)=C/CC/C(C)=C/CSc1ccccc1C(=O)NCCOCCN
[1]
  Activity: 2.07%
[2]
  Activity: Dose-dependent effect
[3]
  pIC50: 5.24
[4]
  pIC50: 5.14
[5]
  Activity: Dose-dependent effect
[6]
  Activity: 18.68%
[7]
  Activity: 24.84%
[8]
  pIC50: 5.17
[9]
  Activity: Active
[10]
  Activity: Dose-dependent effect
[11]
  viability at 3 µM: 84%
[12]
  Activity: 4.85%
[13]
  pIC50: 5.16
[14]
  Activity: Dose-dependent effect
[15]
  Activity: Dose-dependent effect
[16]
  Activity: 0.21%
[17]
  Activity: Dose-dependent effect
[18]
  logP: 4.85
[19]
  solubility at 24 h: 23.8 mg/mL (≈ 53.4 mM)
[20]
  pIC50: 5.12
[21]
  Activity: 29.84%
[22]
  viability at 6 µM: 49.4%
[23]
  viability at 12 µM: 15.3%
[24]
  Activity: 0.24%
[25]
  pIC50: 5.21
[26]
  Activity: 59.67%
[27]
  pIC50: 5.42
[28]
  Activity: Active
[29]
  Activity: Active
[30]
  Activity: Dose-dependent effect
[31]
  Activity: 10.9%
